NSD2 inh – NSD2 histone methyltransferase inhibitors, primary screen, biochemical, AlphaScreen, single concentration, set 2 | Histone-lysine N-methyltransferase NSD2 (Homo sapiens), O96028 | NSD2 peptide methylation, 120 min | inhibition, % at 12.5 µM | actives 0.54% (n = 310,000); in the data active = inhibition above about 50%
Glyco luc inh – increase of ERlucT glycosylation luciferase signal, primary screen, N-linked glycosylation inhibitor project, D54 ERlucT cells, luminescence, set 2. D54 ERlucT glycosylation luciferase reporter, 24 h; percent of 100 nM tunicamycin response. reporter increase, % at 12.5 µM. actives 0.23% (n = 360,000);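 active = mean luciferase reporter signal, scaled so untreated is 0 and the glycosylation-blocking control 100, at or above a set limit in every replicate; inconclusive = mean reaches the limit but not every replicate does; inactive = mean below the limit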;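 also: luciferase carries N-glycosylation sites so blocking glycosylation raises the light; 0% = median of neutral control wells and 100% = median of 100 nM tunicamycin wells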
RAD54 inh – inhibitors of human RAD54 branch migration, primary screen, biochemical, fluorescence, single point. DNA repair and recombination protein RAD54-like (Homo sapiens), Q92698. RAD54 Holliday junction branch migration, FAM/BHQ fluorescence. inhibition, % at 10.4 µM. actives 0.14% (n = 360,000). AID 602329, 2012;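 active = mean normalized replicate activity at least 40 and at least half of replicates scoring 40 or more; inconclusive = only one of the two criteria met; inactive = mean below 40 and under half of replicates reaching 40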;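 also: 0% = median of neutral control wells and 100% = median of positive control wells; inhibitors cause a drop in the FAM fluorescence signal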
MLL AF4-AF9 inh – inhibitors of AF4 peptide binding to AF9, primary screen, biochemical, AlphaScreen, biotin-AF4 peptide, FLAG-AF9, single point; Protein AF-9 (Homo sapiens), P42568; inhibition, % at 10 µM; actives 0.47% (n = 350,000);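 active = every replicate reaching a set inhibition limit, whatever the replicate mean, cut at about 25% in these data; inconclusive = mean inhibition reaches that limit but some replicates miss it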;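 also: 0% = plate neutral control median and 100% = total signal loss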
Target sequence (P42568 whole entry, looked up): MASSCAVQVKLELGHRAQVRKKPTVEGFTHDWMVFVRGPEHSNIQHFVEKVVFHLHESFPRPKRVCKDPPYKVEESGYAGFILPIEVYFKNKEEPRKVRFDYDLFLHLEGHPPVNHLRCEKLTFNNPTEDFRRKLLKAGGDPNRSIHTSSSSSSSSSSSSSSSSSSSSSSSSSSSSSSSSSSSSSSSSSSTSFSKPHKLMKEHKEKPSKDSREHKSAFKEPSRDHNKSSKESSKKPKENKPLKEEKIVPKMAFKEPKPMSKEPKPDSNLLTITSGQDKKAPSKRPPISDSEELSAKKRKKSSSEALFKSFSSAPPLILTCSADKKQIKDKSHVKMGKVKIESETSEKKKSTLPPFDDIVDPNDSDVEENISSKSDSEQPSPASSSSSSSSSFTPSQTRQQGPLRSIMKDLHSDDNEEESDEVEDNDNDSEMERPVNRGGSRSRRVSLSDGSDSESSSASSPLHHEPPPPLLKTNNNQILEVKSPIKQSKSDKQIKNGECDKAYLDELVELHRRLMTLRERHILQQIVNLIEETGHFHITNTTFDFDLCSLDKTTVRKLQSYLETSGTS
RAD52 anneal inh – RAD52 DNA annealing inhibitors, primary screen, biochemical, FRET, single point, set 2. DNA repair protein RAD52 homolog (Homo sapiens), P43351. AID 651710, 2012. inhibition, % at 18.7 µM. recombinant RAD52 DNA annealing, FRET fluorescence. actives 0.46% (n = 360,000);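 active = every replicate showing at least 50% inhibition; inconclusive = mean inhibition at least 50% but not in every replicate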
FN deposition inh – inhibitors of fibronectin matrix deposition, primary screen, AH1F cells, Alexa488-fibronectin fluorescence, plate reader; AH1F fibroblasts, overnight; inhibition, % at 12.6 µM; actives 0.086% (n = 350,000);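 active = mean inhibition across replicates of 30% or more, regardless of how many single replicates reach that level; inconclusive = mean under 30% yet at least half of replicates reach 30%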;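 also: positive control wells lacked labelled fibronectin entirely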
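Schedule: 1 h cell adhesion before compound, then overnight fibronectin incubation; test system: AH1F fibroblast monolayer depositing Alexa488-labelled fibronectin into matrix; quantity: 10000 AH1F cells per well; probe or stimulus: fluorescent fibronectin at 24 nM final; signal: fluorescence, ex 485 nm, em 525 nm; evaluation: percent inhibition as loss of matrix-bound fibronectin fluorescence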
DNA binding – DNA binding of candidate compounds, dose response, artefact control for RAD54 inhibitor project, biochemical, fluorescence polarization, cherry-pick. shares compounds with RAD54 inh. Acridine orange-DNA displacement, 20 min. AC50, µM (top dose mostly 35 µM), without a hit: at the highest dose activity change, negative = DNA binding. actives 8% (n = 460);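 active = signal drop giving an AC50 within twice the top valid tested concentration of each sample, actives reach about 35 µM in these data; inactive = activity opposite to expected, plus the rest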;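 also: polarization loss reports compound binding to salmon sperm DNA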
An asterisk follows results filed as active; i = inactive; ? = inconclusive; . = no result given. A selection: hits, their analogues and other compounds. The true share with any hit is near 1.2%.

SMILES	NSD2 inh	Glyco luc inh	RAD54 inh	MLL AF4-AF9 inh	RAD52 anneal inh	FN deposition inh	DNA binding
Cc1ccc(-c2csc3nc4c5ccccc5c(NCCCN(C)C)nn4c(=O)c23)cc1	.	-5	53*	-2	97*	14	-17%
CCC(=O)N1[C@@H]2Cn3c(ccc(-c4ccccc4)c3=O)[C@H]1[C@@H](C(=O)N1CCCCC1)[C@@H]2CO	.	.	-8	1	4	.	.
C[C@@H]1CN([C@H](C)CO)C(=O)c2cc(NC(=O)Cc3cn(C)c4ccccc34)ccc2O[C@@H]1CN(C)CC1CCCCC1	.	.	-2	15	7	.	.
CCN(CC)CCCNC(=O)c1cc2c(=O)n(C)c3ccccc3c2n1C	.	15	72*	2	18	0	-22%
Cc1cccc(CN(C)C[C@@H]2Oc3ncc(-c4cc5ccccc5o4)cc3C(=O)N([C@H](C)CO)C[C@@H]2C)c1	.	.	-2	9	14	9	.
COc1ccc(OC)c2c(C)cc(NCCN3CCOCC3)nc12	3	5	54*	.	.	0	-10%
CCOC(=O)c1c(NC(=O)c2ccc(S(=O)(=O)N3CCOCC3)cc2)sc2c1CCN(C(C)C)C2	-2	-1	79*	5	-241	-7	-11%
CO[C@@H]1CN(C)C(=O)c2ccc(NC(=O)C3CC3)cc2OC[C@@H](C)N(Cc2nccs2)C[C@H]1C	.	.	-4	-6	-11	-3	.
Cn1c2ccc(F)cc2c2ncn(CCCN(CCO)CCO)c(=O)c21	4	1	54*	.	.	5	-14%
Cc1ccc2c(c1)c1nc3ccccc3nc1n2CCN1CCOCC1	-26	7	63*	.	.	-14	2%
O=C(C[C@@H]1CC[C@H]2[C@@H](COC[C@@H](O)CN2Cc2cccc(F)c2)O1)NCc1ccncc1	.	.	-8	-7	-19	-1	.
O=C(C[C@H]1CC[C@H]2[C@@H](COC[C@@H](O)CN2Cc2ccccc2F)O1)N[C@@H]1CCN(Cc2ccccc2)C1	.	.	0	5	-5	-4	.
CN1[C@H](CO)[C@@H]2c3ccccc3N(C(=O)Nc3ccccc3F)C[C@@H]21	.	.	-3	0	1	.	.
O=C(Nc1ccc2c(c1)OCO2)N[C@H]1C=C[C@@H](CC(=O)N2CCN(c3ccccc3)CC2)O[C@@H]1CO	.	.	-2	4	-7	-9	.
CNC[C@@H]1Oc2ccc(NS(C)(=O)=O)cc2C(=O)N(C)C[C@@H]1C	.	.	.	.	.	-12	.
Cc1nnc2c(N3CCN(CCO)CC3)nc3ccccc3n12	8	3	?	4	5	-5	-18%
CCOC(=O)c1[nH]c2cc3c(cc2c1CCCN1C(=O)c2ccccc2C1=O)OCCO3	0	0	?	.	.	-5	5%
CCCNC(=O)[C@H]1[C@H](CO)[C@H]2Cn3c(ccc(-c4ccncc4)c3=O)[C@@H]1N2CC1CC1	.	.	5	-2	.	.	.
Cc1cccc(Cn2c(Sc3nc(C)cs3)nc3c2c(=O)[nH]c(=O)n3C)c1	-1	2	?	.	.	0	14%
C/C=C/c1ccc2c(c1)O[C@H](CN(C)C(=O)c1ccccc1F)[C@@H](C)CN([C@@H](C)CO)S2(=O)=O	.	.	-2	5	4	-12	.
Cc1ccc(OCCCCNC(C)(C)C)c([N+](=O)[O-])c1	8	0	.	.	.	.	.
CCOC(=O)c1c(C)oc2c1c(CN1CCN(CCO)CC1)c(O)c1ccccc12	3	10	.	3	-4	4	.
CN(C)CCNC(=O)c1cc2c(=O)n(C)c3ccccc3c2n1C	.	16	78*	-3	42	0	i
C[C@@H]1CN([C@@H](C)CO)S(=O)(=O)c2ccc(C#C[C@@H](C)O)cc2O[C@H]1CN(C)C(=O)C1CCCCC1	.	.	-6	0	2	.	.
C[C@H](CO)N1C[C@H](C)[C@@H](CN(C)CC2CCCCC2)OCCCC[C@H](C)Oc2ccc(NS(=O)(=O)c3ccc(Cl)cc3)cc2C1=O	.	.	0	.	.	.	.
SMILES	NSD2 inh	Glyco luc inh	RAD54 inh	MLL AF4-AF9 inh	RAD52 anneal inh	FN deposition inh	DNA binding
CCNCCNC(=O)c1c(O)c2cccc3c2n(c1=O)CCC3	.	-4	?	.	.	.	-9%
CCOC(=O)c1c(C)n(-c2ccc(OC)cc2)c2ccc(O)c(CN(C)C)c12	5	7	?	15	44	4	11%
C[C@@H]1CCCCO[C@H](CN(C)S(=O)(=O)c2ccc(Cl)cc2)[C@H](C)CN([C@H](C)CO)C(=O)c2cc(N(C)C)ccc2O1	.	.	-5	7	20	.	.
NC(=O)C1CCN(c2nc(-c3cccnc3)cs2)CC1	.	2	60*	-5	11	0	14%
CCOC(=O)C(C)/C(C)=N\Nc1ccc([N+](=O)[O-])cc1[N+](=O)[O-] (centres undefined)	17	1	.	10	-11	1	.
O=C(COc1cc(F)ccc1[N+](=O)[O-])Nc1ccc(N2CCOCC2)cc1	-8	3	.	3	3	6	.
CCn1c(=N)c(C(=O)NC)cc2c(=O)n3cccc(C)c3nc21	3	6	?	-5	.	3	0%
O=C(NN1CCOCC1)c1cc(-c2ccc(Cl)c(Cl)c2)nc2ccccc12	-1	6	?	.	.	-3	7%
CCOc1ccc2[nH]c(C(=O)N/N=C/c3ccccc3OC)cc2c1	-2	14	15	-19	-5	11	.
Oc1ccc(Nc2ccnc3cc(Cl)ccc23)cc1	-7	-5	58*	1	-4	2	-12%
O=C(C[C@H]1CC[C@H]2[C@@H](COC[C@@H](O)CN2Cc2ccccc2)O1)NCCc1ccccc1	.	.	13	1	-3	5	.
COc1cc2ccccc2cc1C(=O)Nc1sc2c(c1C(N)=O)CCN(C(C)C)C2	1	-17	81*	1	-16	6	-23%
Cc1cc2ccc3ccccc3c2cc1CN(C)C	16	1	52*	.	42	-1	-14%
CO[C@H]1CN(C)C(=O)c2cc(NC(=O)Nc3cc(Cl)cc(Cl)c3)ccc2OC[C@@H](C)NC[C@H]1C	.	.	.	.	.	4	.
C[C@H](CO)N1C[C@H](C)[C@H](CN(C)C(=O)c2ccccn2)Oc2cc(C#CC3CC3)ccc2S1(=O)=O	.	.	3	0	-15	-19	.
CCCN(CCC)CCCNC(=O)c1cc2c(=O)n(C)c3ccccc3c2n1C	.	7	?	-1	16	-13	-11%
CN(C)c1cccc2c1c(NC(=O)Nc1ccc(F)cc1F)nn2C	19	0	.	-3	-4	-14	.
COc1ccccc1O	.	-2	2	1	0	-6	.
COc1ccccc1NC(=O)Cn1nnc2sc3c(c2c1=O)CC(C)(C)OC3	-2	1	?	-4	-23	-8	-17%
C[C@H](CO)N1C[C@H](C)[C@@H](CN(C)Cc2ccccc2C(F)(F)F)OCc2ccccc2-c2c(n(C)c3ccccc23)C1=O	.	.	.	4	10	-5	.

From PubChem
